According to ChEMBL document CHEMBL1687758, “Azithromycin alters macrophage phenotype and pulmonary compartmentalization during lung infection with Pseudomonas” (2010):
Active and inactive are the calls of the source. The rule behind the calls is not given here.

How the values were obtained:
Mus musculus [1] = assay: Immunomodulatory activity in Pseudomonas aeruginosa M57-15 infected C57BL/6 mouse lung assessed as CD11b-c+ cell expression level in lung digest at 0.16 g/kg, po measured after 7 days by flow cytometry (reference value: 29.15 +/- 3.98 %); assay type: functional
In short: (§1)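 Oral gavage of 0.16 g/kg daily (2% methylcellulose vehicle) began 4 days before intratracheal bead infection (1 × 105 to 2 × 10^5 CFU). On days 3, 7 and 14, cells were taken from lavage (0.3 mM EDTA buffer) and from collagenase/DNase lung digest (1 h, 37°C). Cells were stained for CD11b, CD11c, Gr-1, CD4, CD80, MHC-II and MR, with more than 50,000 events acquired. Counts were gated percent × manual cell count.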

Mus musculus [2] = assay: Immunomodulatory activity in Pseudomonas aeruginosa M57-15 infected C57BL/6 mouse lung assessed as CD11b+c+ cell expression level in lung lavage fluid at 0.16 g/kg, po measured after 14 days by flow cytometry (reference value: 5.42 +/- 5.34 %); assay type: functional; in short: as §1
Pseudomonas aeruginosa [3] = assay: Antibacterial activity against Pseudomonas aeruginosa M57-15 infected in C57BL/6 mouse assessed as effect on host weight loss at 0.16 g/kg, po measured up to 14 days; assay type: functional, organism-based
In short: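 Dosing was 0.16 g/kg daily by oral gavage in 2% methylcellulose, or vehicle, from 4 days before intratracheal bead infection (1 × 105 to 2 × 10^5 CFU). Body weight was followed over the study and compared with a sham-infected group. Groups had 3 to 6 mice, and each experiment was repeated at least three times.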

Mus musculus [4] = assay: Immunomodulatory activity in Pseudomonas aeruginosa M57-15 infected C57BL/6 mouse lung assessed as increase of CD80 expression in CD11b+ Gr1+ cells in alveolar space at 0.16 g/kg, po measured after 7 days by flow cytometry; assay type: functional, organism-based; in short: as §1
Mus musculus [5] = assay: Immunomodulatory activity in Pseudomonas aeruginosa M57-15 infected C57BL/6 mouse lung assessed as decrease of IL-10 production in CD11b+ cells in lung digest at 0.16 g/kg, po measured after 7 days by flow cytometry; assay type: functional, organism-based
In short: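 Lung digest cells (2 × 106) were stimulated for 4 h with 50 ng/ml PMA and 500 ng/ml ionomycin plus 10 μg/ml brefeldin A. They were surface-stained for CD11b/CD11c, fixed in 4% formalin, permeabilized with 0.05% saponin, Fc-blocked, and stained for intracellular TNF-α and IL-10 for flow cytometry. Mice were dosed at 0.16 g/kg by daily oral gavage from 4 days before infection.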

Mus musculus [6] = assay: Immunomodulatory activity in Pseudomonas aeruginosa M57-15 infected C57BL/6 mouse lung assessed as CD11b+c+ cell expression level in lung lavage fluid at 0.16 g/kg, po measured after 7 days by flow cytometry (reference value: 1.51 +/- 1.53 %); assay type: functional; in short: as §1
Mus musculus [7] = assay: Immunomodulatory activity in Pseudomonas aeruginosa M57-15 infected C57BL/6 mouse lung assessed as CD11b+c- cell expression level in lung lavage fluid at 0.16 g/kg, po measured after 7 days by flow cytometry (reference value: 1.13 +/- 0.30 %); assay type: functional; in short: as §1
Mus musculus [8] = assay: Immunomodulatory activity in Pseudomonas aeruginosa M57-15 infected C57BL/6 mouse lung assessed as decrease of IL-10 production in CD11b+ cells in lung lavage fluid at 0.16 g/kg, po measured after 7 days by flow cytometry; assay type: functional, organism-based
In short: (§2)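 The first 1-ml lavage wash was frozen at −80°C. Samples diluted 5-fold were incubated 3 h at room temperature with capture beads for a cytometric bead array (IL-12p70, CCL2, TNF-α, IL-10, IFN-γ, IL-6) plus a PE-conjugated detection antibody. Fluorescence was read by flow cytometry against standard curves. Mice had daily oral 0.16 g/kg from 4 days before intratracheal infection.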

Mus musculus [9] = assay: Immunomodulatory activity in Pseudomonas aeruginosa M57-15 infected C57BL/6 mouse lung assessed as CD11b+c- cell expression level in lung digest at 0.16 g/kg, po measured after 14 days by flow cytometry (reference value: 21.97 +/- 3.51 %); assay type: functional; in short: as §1
Mus musculus [10] = assay: Immunomodulatory activity in Pseudomonas aeruginosa M57-15 infected C57BL/6 mouse lung assessed as CD11b+c- cell expression level in lung lavage fluid at 0.16 g/kg, po measured after 3 days by flow cytometry (reference value: 1.20 +/- 0.41 %); assay type: functional; in short: as §1
Mus musculus [11] = assay: Immunomodulatory activity in Pseudomonas aeruginosa M57-15 infected C57BL/6 mouse lung assessed as CD11b+c- cell expression level in lung lavage fluid at 0.16 g/kg, po measured after 14 days by flow cytometry (reference value: 1.15 +/- 0.62 %); assay type: functional; in short: as §1
Mus musculus [12] = assay: Immunomodulatory activity in Pseudomonas aeruginosa M57-15 infected C57BL/6 mouse lung assessed as CD11b-c+ cell expression level in lung lavage fluid at 0.16 g/kg, po measured after 14 days by flow cytometry (reference value: 72.38 +/- 13.69 %); assay type: functional; in short: as §1
Mus musculus [13] = assay: Immunomodulatory activity in Pseudomonas aeruginosa M57-15 infected C57BL/6 mouse lung assessed as decrease of IL-12p70 production in CD11b+ cells in lung lavage fluid at 0.16 g/kg, po measured after 7 days by flow cytometry; assay type: functional, organism-based; in short: as §2
Mus musculus [14] = assay: Immunomodulatory activity in Pseudomonas aeruginosa M57-15 infected C57BL/6 mouse lung assessed as CD11b+c+ cell expression level in lung lavage fluid at 0.16 g/kg, po measured after 3 days by flow cytometry (reference value: 2.38 +/- 0.75 %); assay type: functional; in short: as §1
Mus musculus [15] = assay: Immunomodulatory activity in Pseudomonas aeruginosa M57-15 infected C57BL/6 mouse lung assessed as CD11b+c+ cell expression level in lung digest at 0.16 g/kg, po measured after 3 days by flow cytometry (reference value: 8.63 +/- 0.53 %); assay type: functional; in short: as §1
Mus musculus [16] = assay: Immunomodulatory activity in Pseudomonas aeruginosa M57-15 infected C57BL/6 mouse lung assessed as CD11b-c+ cell expression level in lung digest at 0.16 g/kg, po measured after 3 days by flow cytometry (reference value: 19.71 +/- 3.89 %); assay type: functional; in short: as §1
Mus musculus [17] = assay: Immunomodulatory activity in Pseudomonas aeruginosa M57-15 infected C57BL/6 mouse lung assessed as increase of CD80 expression in CD11b+ Gr1+ cells in lung digest at 0.16 g/kg, po measured after 7 days by flow cytometry; assay type: functional, organism-based; in short: as §1
Pseudomonas aeruginosa [18] = assay: Antibacterial activity against Pseudomonas aeruginosa M57-15 infected in C57BL/6 mouse assessed as effect on bacterial burden at 0.16 g/kg, po measured up to 14 days; assay type: functional, organism-based
In short: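 Mice got 0.16 g/kg in 2% methylcellulose by daily oral gavage, starting 4 days before infection, or vehicle. Infection was intratracheal with bead-embedded bacteria, 1 × 105 to 2 × 10^5 CFU (about LD10). On days 0, 3, 7 and 14, aliquots of lung lavage and digest were plated on Pseudomonas selection agar and CFU counted manually after overnight growth.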

Mus musculus [19] = assay: Immunomodulatory activity in Pseudomonas aeruginosa M57-15 infected C57BL/6 mouse lung assessed as increase of CD4+ T cell in alveolar space at 0.16 g/kg, po measured after 7 days by flow cytometry; assay type: functional, organism-based; in short: as §1
Mus musculus [20] = assay: Immunomodulatory activity in Pseudomonas aeruginosa M57-15 infected C57BL/6 mouse lung assessed as CD11b-c+ cell expression level in lung lavage fluid at 0.16 g/kg, po measured after 7 days by flow cytometry (reference value: 72.59 +/- 16.30 %); assay type: functional; in short: as §1
Mus musculus [21] = assay: Immunomodulatory activity in Pseudomonas aeruginosa M57-15 infected C57BL/6 mouse lung assessed as increase of mannose receptor expression in lung digest at 0.16 g/kg, po measured after 7 days by flow cytometry; assay type: functional, organism-based; in short: as §1
Mus musculus [22] = assay: Immunomodulatory activity in Pseudomonas aeruginosa M57-15 infected C57BL/6 mouse lung assessed as CD11b+c- cell expression level in lung digest at 0.16 g/kg, po measured after 3 days by flow cytometry (reference value: 25.42 +/- 10.57 %); assay type: functional; in short: as §1
Mus musculus [23] = assay: Immunomodulatory activity in Pseudomonas aeruginosa M57-15 infected C57BL/6 mouse lung assessed as decrease of IL-6 production in CD11b+ cells in lung lavage fluid at 0.16 g/kg, po measured after 7 days by flow cytometry; assay type: functional, organism-based; in short: as §2

What does the source list for `CC[C@H]1OC(=O)[C@H](C)[C@@H](O[C@H]2C[C@@](C)(OC)[C@@H](O)[C@H](C)O2)[C@H](C)[C@@H](O[C@@H]2O[C@H](C)C[C@H](N(C)C)[C@H]2O)[C@](C)(O)C[C@@H](C)CN(C)[C@H](C)[C@@H](O)[C@]1(C)O` [AZITHROMYCIN]?
Activity (Mus musculus [1]): 20.36%; Activity (Mus musculus [2]): 5.25%; Activity (Pseudomonas aeruginosa [3]): inactive; Activity (Mus musculus [4]): Active; Activity (Mus musculus [5]): inactive; Activity (Mus musculus [6]): 21.67%; Activity (Mus musculus [7]): 13.3%; Activity (Mus musculus [8]): inactive; Activity (Mus musculus [9]): 15.55%; Activity (Mus musculus [10]): 0.42%; Activity (Mus musculus [11]): 2.24%; Activity (Mus musculus [12]): 46.16%; Activity (Mus musculus [13]): inactive; Activity (Mus musculus [14]): 2.37%; Activity (Mus musculus [15]): 7.44%; Activity (Mus musculus [16]): 20.92%; Activity (Mus musculus [17]): Active; Activity (Pseudomonas aeruginosa [18]): inactive; Activity (Mus musculus [19]): Active; Activity (Mus musculus [20]): 38.47%; Activity (Mus musculus [21]): Active; Activity (Mus musculus [22]): 14.42%; Activity (Mus musculus [23]): Active
